Consider one molecule from ChEMBL document CHEMBL3526139, “Clinical pharmacokinetics, metabolism, and drug-drug interaction of carfilzomib” (Drug Metab Dispos, 2013).

Molecules are shown by their SMILES.

Assay type in all cases: ADME, organism-based
The nature of data set [1]: AUC infinity in human patient with relapsed solid tumor at 20 mg/m'2, iv administered over 2 to 10 mins on days 1, 2, 8, 9, 15 and 16 of 28-day cycle measured on day 1 of cycle 1 by LC-MS/MS analysis. Details: route intravenous, time infinity. Particulars: plasma. A digest of the protocol: (§1)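 Patients with relapsed solid tumors (n=3) received carfilzomib IV at 20 mg/m2. Plasma was sampled on Days 1 and 16 of Cycle 1 before dosing, at end of administration, and at 5, 15, 30 min and 1, 2, 4 h after. Samples underwent solid phase extraction and LC-MS/MS with d10-carfilzomib internal standard over 0.100–200 ng/mL. Parameters were derived noncompartmentally (constant IV infusion model) from actual elapsed time from infusion start.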

Data set [2] can be described thus: Drug excretion in urine of iv dosed human patient with relapsed and refractory hematological malignancies assessed as morpholino-hPhe-Leu metabolite formation administered on days 1, 2, 8, 9, 15 and 16 of 28-day cycle over 2 to 10 mins by LC-MS/MS analysis. Particulars: in vivo.
Data set [3] can be described thus: Plasma clearance in human patient with relapsed solid tumor at 20 mg/m'2, iv administered over 2 to 10 mins on days 1, 2, 8, 9, 15 and 16 of 28-day cycle measured on day 1 of cycle 1 by LC-MS/MS analysis. Put shortly:
as §1

What is called AUC(0-inf) is the area under the concentration-time curve extrapolated to infinity. The term clearance denotes the rate of elimination divided by the concentration. `CC(C)C[C@H](NC(=O)[C@H](CCc1ccccc1)NC(=O)CN1CCOCC1)C(=O)N[C@@H](Cc1ccccc1)C(=O)N[C@@H](CC(C)C)C(=O)[C@@]1(C)CO1` [CARFILZOMIB]: the AUC(0-inf) in data set [1] turned out to be 238 ng·h/mL. The Drug excretion entry in data set [2] is reported as “metabolite_detected”. Moreover, the clearance in data set [3] was 2430 mL/min.
